Assay results reported in ChEMBL document CHEMBL3297735, “Optimization of troglitazone derivatives as potent anti-proliferative agents: towards more active and less toxic compounds” (Eur J Med Chem, 2014).

Legend:
MDA-MB-231 = assay: Cytotoxicity against human MDA-MB-231 cells assessed as cell viability at 10 uM after 72 hrs by MTS assay in presence of 10% fetal calf serum relative to control; type: functional; details: MDA-MB-231, 72 h, read-out: Activity
Outline: (§1)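 Cells were grown in RPMI with L-glutamine, 10% FCS, penicillin/streptomycin and fungizone at 37 °C under 5% CO2. Wells were seeded with 1900 cells for MCF-7 or 1300 cells for MDA-MB-231. After 24 h, compound was added from a 10 mM DMSO stock (final DMSO 1%) for 72 h, with DMSO-only controls. Viable cells were read by MTS at 490 nm and expressed as % of untreated. Mean ± SEM, N = 3.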

[1] = Cytotoxicity against human MiaPaCa cells assessed as cell viability at 10 uM after 72 hrs by MTS assay in presence of 10% fetal calf serum relative to control; type: functional; details: MIA PaCa-2, 72 h, read-out: Activity
HCT-116 = assay: Cytotoxicity against human HCT116 cells assessed as cell viability at 10 uM after 72 hrs by MTS assay in presence of 10% fetal calf serum relative to control; type: functional; details: HCT-116, 72 h, read-out: Activity
MCF7 = assay: Cytotoxicity against human MCF7 cells assessed as cell viability at 10 uM after 72 hrs by MTS assay in presence of 10% fetal calf serum relative to control; type: functional; details: MCF7, 72 h, read-out: Activity; outline: as §1
[2] = Cytotoxicity against human MDA435 cells assessed as cell viability at 10 uM after 72 hrs by MTS assay in presence of 10% fetal calf serum relative to control; type: functional; details: MDA-MB-435, 72 h, read-out: Activity
PC-3 = assay: Cytotoxicity against human PC3 cells assessed as cell viability at 10 uM after 72 hrs by MTS assay in presence of 10% fetal calf serum relative to control; type: functional; details: PC-3, 72 h, read-out: Activity
LNCaP = assay: Cytotoxicity against human LNCAP cells assessed as cell viability at 10 uM after 72 hrs by MTS assay in presence of 10% fetal calf serum relative to control; type: functional; details: read-out: Activity
HepG2 = assay: Cytotoxicity against human HepG2 cells assessed as cell viability at 10 uM after 72 hrs by MTS assay in presence of 10% fetal calf serum relative to control; type: functional; details: HepG2, 72 h, read-out: Activity
[3] = Cytotoxicity against human hepatocytes assessed as cell viability at 100 uM after 90 mins by MTT assay relative to control; type: cell-based, Hepatocyte; details: read-out: Activity
Outline: (§2)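 Cryopreserved human hepatocytes were plated at 0.1 × 10⁶ cells/well and exposed to compound for 90 min. MTT was then added for 30 min at 37 °C, plates were centrifuged, and formazan was dissolved in DMSO. Absorbance was read at 595 nm. Surviving cells are expressed as % of non-treated cells ± SEM.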

[4] = Cytotoxicity against human hepatocytes assessed as cell viability at 200 uM after 90 mins by MTT assay relative to control; type: cell-based, Hepatocyte; details: read-out: Activity; outline: as §2

SMILES	viability at 10 µM (MDA-MB-231) [%]	viability at 10 µM [1] [%]	viability at 10 µM (HCT-116) [%]	viability at 10 µM (MCF7) [%]	viability at 10 µM [2] [%]	viability at 10 µM (PC-3) [%]	viability at 10 µM (LNCaP) [%]	viability at 10 µM (HepG2) [%]	viability at 1.5 h, 100 µM [3] [%]	viability at 1.5 h, 200 µM [4] [%]
COc1ccc(/C=C2\SC(=O)N(Cc3ccccc3)C2=O)cc1	89.5	99.3	82.1	100	92.7	91.4	100	87.9		
Cc1c(C)c2c(c(C)c1O)CCC(C)(/C=C1\SC(=O)N(Cc3ccccc3)C1=O)O2 (racemic)	88	80.7	81	94.2	75.7	83.4	84.6	71.5		
O=C1S/C(=C\c2ccc(O)cc2)C(=O)N1Cc1ccccc1	24.5	25.6	29.8	43.9	30.9	65.8	77.6	54.5	40.8	18
COc1cc(/C=C2\SC(=O)N(Cc3ccccc3)C2=O)cc(OC)c1OC	51.5	69.8	55.9	74.7	78.8	67.9	76.2	63.8		
CC1(CN2C(=O)S/C(=C\c3cc(Br)c(O)c(Br)c3)C2=O)CCCCC1	46.9	34.7	13	23.8	30.6	52.9	18.8	25.8	42.1	30.3
Cc1c(C)c2c(c(C)c1O)CCC(C)(COc1ccc(/C=C3\SC(=O)N(Cc4ccccc4)C3=O)cc1)O2 (racemic)	76.4	100	43	85.3	88.7	100	85.7	63.2		
Cc1c(C)c2c(c(C)c1CCCCCCNC(=O)OC(C)(C)C)CCC(C)(COc1ccc(/C=C3\SC(=O)NC3=O)cc1)O2 (racemic)	49.3	69.7	45.2	75.5	60.9	73.7	32.2	22.7	85.1	80.3
Cc1c(C)c2c(c(C)c1OC(=O)CCCCCCCN)CCC(C)(COc1ccc(/C=C3\SC(=O)N(C)C3=O)cc1)O2 (racemic)	0	0	0.6	0	0	2.4	9.3	7.9	84.5	54.4
Cc1c(C)c2c(c(C)c1OC(=O)OC(C)(C)C)CCC(C)(/C=C1\SC(=O)N(Cc3ccccc3)C1=O)O2 (racemic)	75.4	75.3	90.5	76.5	67.6	82.4	96.2	76.3		
O=C(O)c1ccccc1-c1ccc(CN2C(=O)S/C(=C\c3ccc(O)cc3)C2=O)cc1	94.9	99.3	97.6	99.6	100	95.6	90.1	89.8		
Cc1c(C)c2c(c(C)c1O)CCC(C)(COc1ccc(CC3SC(=O)NC3=O)cc1)O2 (stereo not drawn) [TROGLITAZONE]	88.1	98.3	90.7	96.7	87.8	86.2	82.8	85.8	52.2	22.5
CC(C)(C)OC(=O)c1ccccc1-c1ccc(CN2C(=O)S/C(=C\c3ccc(O)cc3)C2=O)cc1	51.9	59.9	61.6	80.3	66.8	49.9	32.4	22.8		
Cc1c(C)c2c(c(C)c1OC(=O)CCCCCCCNC(=O)OC(C)(C)C)CCC(C)(COc1ccc(/C=C3\SC(=O)NC3=O)cc1)O2 (stereo not drawn)	42.2	53.8	37	62.5	51.5	62	21.1	18.4	79.3	74.7
O=C1S/C(=C\c2ccccc2)C(=O)N1Cc1ccccc1	81.6	88.8	85.4	95.6	89.9	82.4	90.8	85		
O=C1S/C(=C\c2ccc([N+](=O)[O-])cc2)C(=O)N1Cc1ccccc1	64.6	84.9	93.9	80.2	86	72.3	77.9	79.4		
Cc1c(C)c2c(c(C)c1OC(=O)OC(C)(C)C)CCC(C)(CN1C(=O)S/C(=C\c3ccc(O)cc3)C1=O)O2 (racemic)	57.9	72.2	30.1	85.7	66	85.1	55	23.4	65.1	37.8
O=C1S/C(=C\c2ccc(O)cc2)C(=O)N1C/C=C/c1ccccc1	8.7	16.2	17.4	35	18.3	57.1	63.4	41.3	88.8	62.7
Cc1c(C)c2c(c(C)c1O)CCC(C)(COc1ccc(/C=C3\SC(=O)N(C)C3=O)cc1)O2 (racemic)	64.3	80.2	68.4	100	94.7	85.5	66.8	60.3	147	127
O=C1S/C(=C\c2ccc(Cl)cc2)C(=O)N1Cc1ccccc1	73	88.3	84	100	88.8	95.5	85.5	79.3		
CCOC(=O)C1(C)CCc2c(C)c(/C=C3\SC(=O)N(Cc4ccccc4)C3=O)c(C)c(C)c2O1 (racemic)	68.8	86	88	97.2	81.4	98.3	87.5	69.2		
Cc1c(C)c2c(c(C)c1O)CCC(C)(CN1C(=O)S/C(=C\c3ccc(O)cc3)C1=O)O2 (racemic)	4.8	0	5.3	5.2	13.4	36.3	48.9	20.8	110	103
